The nature of series [1]: folding enthalpy; higher = less favourable; fluorescence melt of hairpins on a sequencing array, two-state fit. Particulars: sodium 0.088 M. Put shortly: (§1)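 Cy3 signals were normalised both to pre-quench Cy3 and to control constructs. They came from library hairpins carrying annealed Cy3 and quencher oligos on a sequenced MiSeq flow cell, imaged in 50 mM Na-HEPES pH 8.0, 25 mM NaCl, in 2.5 °C steps up to 60 °C. Bootstrapped two-state fits gave melting temperature and folding enthalpy, and four replicates were combined by inverse variance. Fitted temperatures were then raised by 9.35 °C to match UV melts.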

A short description of series [2]: melting temperature; fluorescence melt of hairpins on a sequencing array, two-state fit, raised by 9.35 °C to match UV melts. Particulars: sodium 0.088 M. Put shortly: as §1

Take GTTGCCCGAAAGGGAAC (((.(((....)))))): the folding enthalpy in series [1] was -15.6 kcal/mol. The Tm in series [2] is 47.6 °C.
As to GTTGCCCGAAAGGGGAAC (((.(((....))).))), the folding enthalpy in series [1] is -34.2 kcal/mol. For the same sequence, the Tm in series [2] was found to be 62.1 °C.
The like results for GTTGCCCGAAAGGGTAAC (((.(((....))).))) were, in that order, -31.6 kcal/mol and 60.9 °C.
With GTTGCCGAAAGGCGAAC ((((((....))).))), the folding enthalpy in series [1] was -13.8 kcal/mol. For the same sequence, the Tm in series [2] was 50.3 °C.
On to GTTGCCGGAAACGGTGAC ((..(((....)))..)), for which, in series [1], the folding enthalpy was -22.8 kcal/mol. Moreover, the Tm in series [2] was found to be 47.8 °C.
As to GTTGCGGGAAACCGTAGC (.(.(((....))).).), the folding enthalpy in series [1] was -24.5 kcal/mol. Also, the Tm in series [2] came to 36.1 °C.
The like results for GTTGCGGGAAACTGCGAC ((.((.(....).)).)) were, in that order, -11 kcal/mol and 38 °C.
On the same counts, the results for GTTGCTGGAAACAACAAC ((((.((....)).)))) are -29.2 kcal/mol and 38.8 °C.
The like results for GTTGCTGGAAACAGCAAC (((((((....))))))) were, in that order, -62.8 kcal/mol and 65.8 °C.
On to GTTGGAGGAAACTCCGAC ((.((((....)))).)), for which, in series [1], the folding enthalpy was -40.7 kcal/mol. Further, in series [2], the Tm turned out to be 52.8 °C.
The like results for GTTGGAGGAAACTCTAAC (((.(((....))).))) were, in that order, -27.1 kcal/mol and 39.9 °C.
For GTTGGCGAAAGCCAGAAC ((((((....)))..))), in series [1], the folding enthalpy was -8.8 kcal/mol. Further, in series [2], the Tm came to 35.1 °C.
The like results for GTTGGCGAAAGCCCAAC ((((((....))).))) were, in that order, -16.3 kcal/mol and 50.7 °C.
For GTTGGCGGAAACGTCAAC ((((.((....)).)))), the folding enthalpy in series [1] was -36.7 kcal/mol. Moreover, the Tm in series [2] amounted to 56.8 °C.
Regarding GTTGGGCGAAAGCCGAAC (((.(((....))).))), the folding enthalpy in series [1] was -19.5 kcal/mol. Besides, in series [2], the Tm worked out at 53.2 °C.
Regarding GTTGGGGAAACCCAAC ((((((....)))))), the folding enthalpy in series [1] was -36.8 kcal/mol. The Tm in series [2] was found to be 60 °C.
Regarding GTTGGGGGAAACCCCAGC (.(((((....))))).), in series [1], the folding enthalpy was -17.3 kcal/mol. Also, the Tm in series [2] was determined as 49.8 °C.
The like results for GTTGGTGGAAACATCAGC (.((.((....)).)).) were, in that order, -18.8 kcal/mol and 31.4 °C.
On the same counts, the results for GTTGTACGAAAGTATAAC (((.(((....))).))) are -26.9 kcal/mol and 47.6 °C.
On the same counts, the results for GTTGTAGGAAACTACAGC (.(((((....))))).) are -25.8 kcal/mol and 42 °C.
As to GTTGTCCGAAAGGAAAC (((.(((....)))))), the folding enthalpy in series [1] was -20.4 kcal/mol. In series [2], the Tm was 37.8 °C.
On the same counts, the results for GTTGTCGAAAGACAAAC ((((((....))).))) are -14.2 kcal/mol and 48.9 °C.
Consider GTTGTCGAAAGACCGAAC ((((((....)))..))), for which the folding enthalpy in series [1] was -11.3 kcal/mol. Besides, in series [2], the Tm amounted to 28.8 °C.
The like results for GTTGTCGAAAGACGAAAC ((((((....)))..))) were, in that order, -9.08 kcal/mol and 29.1 °C.
The like results for GTTGTCGAAAGACTCAAC ((((((....)))..))) were, in that order, -11.7 kcal/mol and 27.7 °C.
The like results for GTTGTCGGAAACGATGAC ((..(((....)))..)) were, in that order, -16 kcal/mol and 40.4 °C.
Take GTTGTGCCGAAAGGCAAC (((..(((....)))))): in series [1], the folding enthalpy is -19.6 kcal/mol. The Tm in series [2] is 53 °C.
The like results for GTTGTGGCGAAAGCCAAC (((..(((....)))))) were, in that order, -18.3 kcal/mol and 53.7 °C.
As to GTTGTGGGAAACCACAAC (((((((....))))))), the folding enthalpy in series [1] is -46 kcal/mol. For the same sequence, the Tm in series [2] amounted to 63.1 °C.
With GTTGTGGGAAACCACGAC ((.((((....)))).)), in series [1], the folding enthalpy was -30.8 kcal/mol. In addition, in series [2], the Tm was 52.7 °C.
Turning to GTTGTGGGAAACCGTAAC (((..((....))..))), the folding enthalpy in series [1] is -13 kcal/mol. The Tm in series [2] came out at 29.2 °C.
The like results for GTTGTTCCGAAAGGAAAC (((..(((....)))))) were, in that order, -20.5 kcal/mol and 49.1 °C.
On the same counts, the results for GTTGTTCGAAAGAATAAC (((.(((....))).))) are -31.6 kcal/mol and 45.6 °C.
For GTTGTTGAAAAACAAC ((((((....)))))), the folding enthalpy in series [1] is -38.2 kcal/mol. In series [2], the Tm was determined as 51.9 °C.
On the same counts, the results for GTTGTTGCGAAAGCAAAC (((..(((....)))))) are -21.7 kcal/mol and 53.1 °C.
As for GTTGTTGGAAACAACAGC (.(((((....))))).), in series [1], the folding enthalpy was -13.2 kcal/mol. Further, the Tm in series [2] came out at 52.8 °C.

These data come from the array DNA melting data of Ke et al. (doi:10.1101/2024.01.08.574731).
